What is called Ki is the dissociation constant of the complex between target and ligand, obtained from inhibition or displacement. Low values mean tighter binding, high ones weaker binding. In general, IC50 refers to the concentration needed to halve the response being measured. Lower therefore signals greater potency in that assay.

Structures can show the parent of a compound that is named as a salt.

Experiment [1] relates to GST enzyme isolated from blueberry fruits (Vaccinium arctostaphylos L.). The experiment is described as follows: In vitro inhibition of purified blueberry fruit GST by pesticides. It counts as biochemical. The conditions noted are these: for Ki: Lineweaver-Burk graphs, 1/V versus 1/[GSH]; for Ki / Inhibition type: GSH as substrate; for Inhibition type: from Lineweaver-Burk graphs; for IC50: from activity (%) - pesticide concentration graphs, minimum five concentrations. The method in brief: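 GST purified from ripe berries (stored at -20 °C). The 1 mL assay used 0.1 M K-phosphate pH 7.0, CDNB (25 mM stock in ethanol) and GSH (20 mM stock). It was started with enzyme and absorbance was read for 3 min. Pesticides were tested at ≥5 concentrations against a no-pesticide control set as 100%. Ki and inhibition type came from 1/V versus 1/[GSH] plots.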

For experiment [2] the test system is unchanged. The experiment is described as follows: Kinetic studies of purified blueberry fruit GST with substrates CDNB and GSH. It counts as biochemical. The conditions noted are these: CDNB 0.05-1.6 mM at fixed GSH 20 mM; GSH 0.05-1.6 mM at fixed CDNB 25 mM. The method in brief:
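The enzyme was blueberry GST purified by Sephadex G-100 gel filtration then GSH-agarose affinity chromatography with GSH gradient elution. Reactions were 1 mL in 0.1 M K-phosphate buffer pH 7.0, with one substrate varied and the other held fixed. The reaction was started by rapid enzyme addition and absorbance was followed spectrophotometrically for 3 min.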

Consider `O=C(O)COc1ccc(Cl)cc1Cl` [2,4 Dichlorophenoxy acetic acid], for which, in experiment [1], the Ki turned out to be 188 ± 85 µM, the Inhibition type entry is “competitive”, half-maximal inhibition (IC50) required 460 µM and the “Inhibition of GST enzyme activity in vitro (in words)” value (shortened to “Inhibition of GST enzyme activity”) was “inhibited”.
As to `CC(=NC#N)N(C)Cc1ccc(Cl)nc1` [Acetamiprid, N - [(6-chloro-3-pyridyl)methyl] -N′-cyano-N-methyl-acetamidine], in experiment [1], affinity was put at a Ki of 1560 ± 733 µM, the Inhibition type entry is recorded as “competitive”, the IC50 is 4100 µM and the “Inhibition of GST enzyme activity” value was “inhibited”.
In the case of `CC1(C)C(C=C(Cl)Cl)C1C(=O)OC(C#N)c1cccc(Oc2ccccc2)c1` (centres unmarked) [Cypermethrin, [Cyano-(3-phenoxyphenyl)methyl] 3-(2,2-dichloroethenyl) -2,2-dimethylcyclopropane-1-carboxylate], in experiment [1], the Ki was 310 ± 88 µM, the IC50 amounted to 320 µM and the “Inhibition of GST enzyme activity” value is recorded as “inhibited”.
Turning to `COP(=O)(OC)OC=C(Cl)Cl` [Dichlorvos, 2,2-dichlorovinyl dimethyl phosphate], in experiment [1], the affinity corresponds to a Ki of 17.5 ± 5 µM, the IC50 was 24 µM and the “Inhibition of GST enzyme activity” value is on record as “inhibited”.
Take `O=C(O)CNCP(=O)(O)O` [Glifosat- izopropilamine salt, glyphosate isopropylamine salt]: in experiment [1], the Ki was 266 ± 100 µM, the Inhibition type result is on record as “competitive”, 160 µM corresponded to half-maximal inhibition (IC50) and the “Inhibition of GST enzyme activity” value is recorded as “inhibited”.
Regarding `O=[N+]([O-])NC1=NCCN1Cc1ccc(Cl)nc1` [Imidacloprid, N-{1 - [(6-Chloro-3-pyridyl)methyl] -4,5-dihydroimidazol-2-yl} nitramide], in experiment [1], the Ki came to 630 ± 283 µM, the IC50 was 490 µM and the “Inhibition of GST enzyme activity” value is reported as “inhibited”.
With “(R) -2- [4- (6-chloro-1,3-benzoxazol-2-yloxy) phenoxy] propionic acid [Fenoxaprop-p-ethyl]”, in experiment [1], the affinity, expressed as Ki, was 133 µM; the Inhibition type result is on record as “competitive”; the IC50 came out at 230 µM; the “Inhibition of GST enzyme activity” value is given as “inhibited”.
Regarding g-glu-cys-gly [GSH], in experiment [2], the Vmax worked out at 0.048 EU/ml.

Values taken from publication PMC6460380 (Heliyon, 2019).
